Screening data from PubChem BioAssay.
Only some compounds are listed: those with a hit (about 3.5% of all), similar ones and a draw of the others.
RGS4 pot: RGS4 potentiation or activation; HEK293 M3R/inducible RGS4, carbachol calcium flux Fluo4; active compounds read low; B-score at 10 µM; 0.92% of 310,000 active; AID 463111;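 active means B-score of the integrated calcium signal more than 4 SD below the library mean, with starting fluorescence not abnormally high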;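 further: negative B-score means reduced calcium response which marks RGS4 activation or potentiation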
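Assay system: Inducible-RGS4 HEK293 cells carrying M3 receptor | Schedule: Compound preincubation 20 min at room temperature before agonist | Signal: Kinetic calcium fluorescence imaging with Fluo4-AM dye, 2 µM | Read-out basis: B score from integrated fluorescence ratio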
MrgX1 antagonist: antagonists of human MrgX1 receptor. B-score at 10 µM. Q96LB2. AID 588676. 1.3% of 310,000 active. MRGX1-HEK293 calcium flux, Fluo-4, BAM8-22 antagonism; active compounds read low;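 active means calcium-response B-score plate-corrected more than 3 library SD below zero, starting fluorescence within 5 deviations, no agonist response on first addition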;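 further: peak minus trough fluorescence over baseline after final BAM8-22 challenge near maximal dose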
Target sequence (Q96LB2 whole entry, looked up): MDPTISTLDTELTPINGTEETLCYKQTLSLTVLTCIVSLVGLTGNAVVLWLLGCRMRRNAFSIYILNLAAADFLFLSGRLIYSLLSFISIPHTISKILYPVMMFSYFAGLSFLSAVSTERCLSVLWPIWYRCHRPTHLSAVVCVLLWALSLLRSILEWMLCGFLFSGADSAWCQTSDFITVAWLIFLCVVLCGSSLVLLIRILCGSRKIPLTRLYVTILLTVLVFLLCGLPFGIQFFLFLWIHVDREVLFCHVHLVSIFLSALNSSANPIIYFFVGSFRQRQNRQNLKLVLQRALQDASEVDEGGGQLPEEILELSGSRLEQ
RGS4 inh: human RGS4 inhibition; P49798; HEK293 M3R/RGS4 inducible, Fluo-4 calcium flux; active compounds read high; triggered by carbachol at its EC20; B-score at 10 µM; 0.45% of 310,000 active;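 active means B-score, a plate-corrected calcium signal, over three deviations above library mean, with baseline fluorescence within five deviations of library mean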;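 further: RGS4 expression induced by doxycycline in cells with stable M3 receptor; B-score is computed from the integrated fluorescence ratio over baseline after carbachol; higher B-score means a larger calcium signal and so more RGS4 inhibition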
Target sequence (P49798 whole entry, looked up): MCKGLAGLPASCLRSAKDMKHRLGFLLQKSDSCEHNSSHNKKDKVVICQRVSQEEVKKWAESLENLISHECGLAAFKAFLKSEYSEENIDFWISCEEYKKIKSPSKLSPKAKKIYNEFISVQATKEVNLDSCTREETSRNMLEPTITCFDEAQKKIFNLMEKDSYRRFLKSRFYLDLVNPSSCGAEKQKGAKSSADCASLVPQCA
MrgX1 ag: agonists of human MrgX1 receptor. MrgX1-HEK293 cells, Fluo-4 calcium fluorescence, agonist mode; active compounds read high. B-score at 10 µM. Q96LB2. AID 588627. 0.44% of 310,000 active;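 active means calcium response B-score plate-corrected fluorescence ratio at least 3 library SD, with starting fluorescence B-score inside 5 SD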
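Material: MrgX1-expressing HEK293 cells; input: 15,000 cells per well; doses: test compound given as first of three sequential additions; schedule: overnight plating before 1 h dye loading; technique: Fluo-4 NW calcium-flux fluorescence, kinetic read; evaluation: baseline-normalised fluorescence change ratio, B-scored; control set: plate-wise positive and negative controls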
MrgX1 allo act: allosterically activates human MrgX1 receptor signaling | B-score at 10 µM | MrgX1-HEK293, Fluo-4 calcium flux, FDSS; active compounds read high | 0.63% of 310,000 active | Q96LB2;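 active means plate-corrected calcium response at least 3 library SD above typical, normal starting fluorescence, not activating the receptor alone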;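 further: compound read alongside a low EC10 to EC30 dose of BAM8-22 agonist; peak minus trough fluorescence over baseline measured at the second addition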
MrgX1 ant reconf: reconfirmed antagonist of human MrgX1 receptor signaling. shares compounds with MrgX1 antagonist. MrgX1-HEK293, BAM8-22 calcium flux, Fluo-4; active compounds read low. remaining BAM8-22 calcium response % of control (active compounds read low), % at 10 µM. 19% of 2,300 active;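 active means remaining agonist calcium response no higher than 100% minus 3 SD of agonist-only control wells, with starting fluorescence near control levels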;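 further: agonist BAM8-22 given at a near maximal EC90 to ECmax level; peak minus minimum fluorescence divided by baseline after agonist addition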
HEK293 Ca flux: activity in parental HEK293 cells lacking MrgX1. 2% of 4,000 active. shares compounds with MrgX1 antagonist. fluorescence ratio F(max-min)/F0 at 10 µM. Fluo-4 calcium fluorescence, FDSS;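 active means duplicate-averaged calcium fluorescence ratio at least three times the standard deviation of buffer wells, a nonspecific response in parental cells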
HEK293 Ca counter: counter-screen for MrgX1 allosteric activators: effect in parental HEK293 cells. shares compounds with MrgX1 antagonist. fluorescence ratio F(max-min)/F0 at 10 µM. AID 624114. 0.4% of 4,000 active. parental HEK293 calcium flux, Fluo-4 fluorescence ratio; active compounds read high;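 active means calcium fluorescence ratio, averaged over duplicates, at least 3 SD of the buffer-well ratio, meaning a nonspecific response in receptor-free cells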;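 further: untransfected parental HEK293 lacking MrgX1 used as counterscreen for MrgX1 allosteric activators; fluorescence change taken during the second addition on a kinetic imager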
HEK293 Ca cntr2: activity in parental HEK293 cells lacking MrgX1 receptor; shares compounds with MrgX1 antagonist; Fluo-4 calcium fluorescence (FDSS); active compounds read high; fluorescence ratio F(max-min)/F0 at 10 µM; 8.7% of 4,000 active; AID 624115;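 active means calcium fluorescence ratio at least three times the spread of buffer wells, meaning a non-specific response in parental cells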
A number is an active result; 0 = inactive; - = no result given.

SMILES	RGS4 pot	MrgX1 antagonist	RGS4 inh	MrgX1 ag	MrgX1 allo act	MrgX1 ant reconf	HEK293 Ca flux	HEK293 Ca counter	HEK293 Ca cntr2
CC(C)(C)c1cc(S(=O)(=O)CCc2ccncc2)cc(C(C)(C)C)c1F	0	0	0	0	0	-	-	-	-
Cc1ccccc1-c1nnc(Cc2ccccc2)o1	0	0	0	0	0	-	-	-	-
S=C(Nc1ccc(Cl)cc1)Nc1cccc2cnccc12	0	-5.2	0	0	0	0	0	0	0
Cc1ccc(NC(=O)CCc2nnc3ccc(N4CCC(C)CC4)nn23)nc1	0	-7.4	0	0	0	0	0	0	0
Cc1onc(-c2c(Cl)cccc2Cl)c1C(O)c1ccccc1 (stereo unspecified)	0	0	0	0	0	-	-	-	-
Cc1cc(C(=O)NNC(=O)/C=C/c2ccccc2Cl)c(C)o1	0	-15	0	0	0	0	0	0	0
CCOC(=O)c1sc(-c2ccc(C(F)(F)F)cc2)nc1O	0	-5.7	0	0	0	59%	0	0	0
C/C(=N\NC(=O)CC1N=C(Cc2ccccc2)NNC1=O)c1ccc(Br)cc1 (stereo unspecified)	0	0	0	0	0	-	-	-	-
COc1ccc2[nH]c(=O)c(C(c3nnnn3CC3CCCO3)N3CCCCC3)cc2c1 (stereo unspecified)	0	0	0	0	0	-	-	-	-
Cn1cc([C@@H]2C[C@H]3CN(Cc4cccc(Cl)c4)C(=O)[C@]34CCCN24)c2ccccc21	0	-5.2	0	0	0	0	0	0	0
CC(C)C(C)N(Cc1cccc(C(=O)O)c1)C(=O)c1ccc2ccccc2n1 (stereo unspecified)	0	0	0	0	0	-	-	-	-
Cc1nc2sc(-c3ccccc3)cc2c(=O)n1/N=C/N(C)C	0	0	0	0	0	-	-	-	-
COc1ccc(CC(=O)N(C)C2CCCCC2)cc1S(=O)(=O)N1CCOCC1	0	-4.6	0	0	0	0	0	0	0
CC(C)(C)c1ccc(OCCNC(=S)NC(=O)c2cccnc2)cc1	0	0	0	0	0	-	-	-	-
Cc1cc(C)cc(N(CC(=O)N2CCc3ccccc32)S(=O)(=O)c2c(C)noc2C)c1	0	-7.3	0	0	0	0	0	0	0
CCCCCCCCCCOC(=O)Cn1c(COc2ccc(Cl)cc2)[n+](C)c2ccccc21	0	-10	0	0	0	0	0	0	0
CN1CCN(c2ncnc3c2c(-c2ccccc2)cn3-c2ccc(F)cc2)CC1	0	0	0	0	0	-	-	-	-
COc1cc(/C=C/c2nc3ccccc3s2)cc(OC)c1O	0	-5.7	0	0	0	0	0	0	0
CSc1ccc(CN2CCN(Cc3ccccc3)C(CCO)C2)cc1 (stereo unspecified)	0	-4.84	0	0	0	82.7%	0	0	0
Cc1cc(C2N=C(N)Nc3nc4ccccc4n32)c(C)n1-c1ccccc1Cl (stereo unspecified)	0	-5.54	0	0	0	0	0	0	0
Nn1c(SCC(=O)N2CCOCC2)nnc1-c1ccccc1Cl	0	-6.24	0	0	0	74.5%	0	0	0
COc1ccc(NC(=O)CN(C)C(=O)c2cccc(NS(=O)(=O)c3ccc(Br)cc3)c2)cc1	0	0	0	0	0	-	-	-	-
O=C(CCNC(=O)c1ccccc1Cl)Nc1nc(-c2ccc(F)cc2)cs1	0	-5.45	0	0	0	0	0	0	0
O=C(O)CSc1nnc(CNc2cccc(C(F)(F)F)c2)n1Cc1ccco1	0	-7.4	0	0	0	79%	0	0	0
Cc1ccccc1N1C(=O)C2C3C=CC(C2C1=O)N(C)C3=O (stereo unspecified)	0	0	0	0	0	-	-	-	-
CC(C)N1CCN(Cc2ccc(Sc3nncn3C)o2)CC1CCO (stereo unspecified)	0	0	0	0	0	-	-	-	-
CC(NC(=O)c1ccco1)c1nc(-c2ccccc2)no1 (stereo unspecified)	0	0	0	0	0	-	-	-	-
CCC1=NN(C(=O)c2ccccc2O)C(O)(c2ccccc2)C1 (stereo unspecified)	0	0	0	0	0	-	-	-	-
